Active and inactive are the calls of the source. The rule behind the calls is not given here.
What was measured:
[1] = molecular target: Phosphatidylinositol 4,5-bisphosphate 3-kinase catalytic subunit gamma isoform (Homo sapiens, UniProt P48736); assay: Inhibition of human PI3Kgamma by TR-FRET based Adapta assay
A-375 [2] = assay: Antiproliferative activity against human A-375 cells assessed as reduction in cell viability measured after 72 hrs by CellTiter-Fluor cell viability assay; type: functional, cell-based; conditions: A-375, 72 h
Method in brief: (§1)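 Cells grown in DMEM or RPMI 1640 with 10% FBS (20% for SET-2), 37 °C, 5% CO₂. About 500–1,000 cells/well seeded and incubated 24 h, then exposed to final concentrations of 0.1–20 μM for 72 h. Viability read by fluorescence (CellTiter-Fluor). IC₅₀ calculated from 3 independent experiments in duplicate wells, reported as mean ± SEM.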

[3] = Drug metabolism in JAK2V6175 transgenic myelofibrosis C57BL/6 mouse bone marrow at 325 mg/kg, po assessed as metabolite formation measured after 4 hrs by LC-MS/MS analysis; type: ADME, organism-based; conditions: in vivo
Method in brief: (§2)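 Mice received a single oral dose of 325 mg/kg (n=4 per compound). Blood, spleen and bone marrow taken about 4 h later and homogenized. Extracts centrifuged at 10,000 × g and separated by reverse-phase C18 UPLC (0.1% formic acid water/acetonitrile gradient). Parent and metabolites quantified by MRM LC-MS/MS against internal-standard calibration (0.02–160 ng/mL, r² ≥ 0.99). Synthesized metabolite standards used for confirmation. Levels given as ng/g, mean ± SEM.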

Spleen [4] = assay: Effect of MAPK signalling pathway in JAK2V6175 transgenic myelofibrosis C57BL/6 mouse spleen assessed as reduction in […] phosphorylation at 325 mg/kg, po administered daily for 5 days by flow cytometry analysis; type: functional, organism-based; conditions: time 5.0 day
Method in brief: (§3)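 JAK2V617F bone-marrow-transplant MF mice were dosed 325 mg/kg orally daily for 5 days, then sacrificed. Isolated cells stained intracellularly with APC-conjugated anti-pAKT (S473) or anti-pERK1/2 (T202/Y204). Mean fluorescence intensity measured by flow cytometry. Vehicle n=6, treated n=4; mean ± s.e.m., Welch's t-test.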

[5] = Drug concentration in JAK2V6175 transgenic myelofibrosis C57BL/6 mouse bone marrow at 325 mg/kg, po measured after 4 hrs by LC-MS/MS analysis; type: ADME, organism-based; conditions: read-out: Ct; method in brief: as §2
A-375 [6] = assay: Inhibition of ERK phosphorylation in human A-375 cells assessed as change in phosphorylated ERK level at 10 uM for 30 minutes in presence of PDGF by western blot analysis relative to control; type: cell-based; parameters: scale not given: the % may be the effect or the level left
Method in brief: (§4)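 A375 and D54 cells grown in DMEM with 10% FBS; SET-2 in RPMI with 20% FBS. Cells treated 30 min at 10 μM; A375 and D54 also received PDGF 50 ng/ml, which was omitted for SET-2. Cells lysed in RIPA with protease and phosphatase inhibitors, then SDS-PAGE/western blot for pAKT S473, pERK1/2 T202/Y204, total AKT and total ERK. Densitometry of phospho signal normalized to total protein, expressed as % of control. 3 independent experiments, mean ± SEM.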

[7] = molecular target: Dual specificity mitogen-activated protein kinase kinase 1 (Homo sapiens, UniProt Q02750); assay: Inhibition of human MEK-1 by Lanthascreen TR-FRET assay
Chain of Dual specificity mitogen-activated protein kinase kinase 1 (Q02750 whole entry): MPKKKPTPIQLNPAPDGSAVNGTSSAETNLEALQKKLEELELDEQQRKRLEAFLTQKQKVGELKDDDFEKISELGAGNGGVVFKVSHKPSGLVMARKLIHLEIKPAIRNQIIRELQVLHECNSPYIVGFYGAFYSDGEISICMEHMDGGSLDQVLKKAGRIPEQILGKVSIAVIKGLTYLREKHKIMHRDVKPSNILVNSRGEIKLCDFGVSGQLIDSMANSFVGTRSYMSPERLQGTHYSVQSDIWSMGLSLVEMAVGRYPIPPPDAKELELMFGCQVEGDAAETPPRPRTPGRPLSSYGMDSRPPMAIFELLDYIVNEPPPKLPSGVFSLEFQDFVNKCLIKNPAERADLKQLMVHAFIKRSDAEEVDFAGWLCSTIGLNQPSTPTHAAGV

Spleen [8] = assay: Effect in JAK2V6175 transgenic myelofibrosis C57BL/6 mouse spleen assessed as reduction in ERK1/2 phosphorylation at 325 mg/kg, po administered daily for 5 days by flow cytometry analysis; conditions: time 5.0 day
D54 cell line [9] = assay: Inhibition of ERK phosphorylation in human D-54 cells assessed as change in phosphorylated ERK level at 10 uM for 30 minutes in presence of PDGF by western blot analysis relative to control; type: cell-based; parameters: scale not given: the % may be the effect or the level left; method in brief: as §4
A-375 [10] = assay: Inhibition of AKT phosphorylation in human A-375 cells assessed as change in phosphorylated Akt level at 10 uM for 30 minutes in presence of PDGF by western blot analysis relative to control; type: cell-based; parameters: scale not given: the % may be the effect or the level left; method in brief: as §4
Spleen [11] = assay: Effect of PI3K signalling pathway in JAK2V6175 transgenic myelofibrosis C57BL/6 mouse spleen assessed as reduction in AKT phosphorylation at 325 mg/kg, po administered daily for 5 days by flow cytometry analysis; type: functional, organism-based; conditions: time 5.0 day; method in brief: as §3
Mus musculus [12] = assay: Antitumor activity against JAK2V6175 transgenic myelofibrosis C57BL/6 mouse cancer model assessed as reduction in spleen weight at 325 mg/kg, po administered daily for 5 days; parameters: scale not given: the % may be the effect or the level left; conditions: time 5 day
[13] = molecular target: Phosphatidylinositol 4,5-bisphosphate 3-kinase catalytic subunit beta isoform (Homo sapiens, UniProt P42338); assay: Inhibition of human PI3Kbeta by TR-FRET based Adapta assay
Chain of Phosphatidylinositol 4,5-bisphosphate 3-kinase catalytic subunit beta isoform (P42338 whole entry, canonical isoform): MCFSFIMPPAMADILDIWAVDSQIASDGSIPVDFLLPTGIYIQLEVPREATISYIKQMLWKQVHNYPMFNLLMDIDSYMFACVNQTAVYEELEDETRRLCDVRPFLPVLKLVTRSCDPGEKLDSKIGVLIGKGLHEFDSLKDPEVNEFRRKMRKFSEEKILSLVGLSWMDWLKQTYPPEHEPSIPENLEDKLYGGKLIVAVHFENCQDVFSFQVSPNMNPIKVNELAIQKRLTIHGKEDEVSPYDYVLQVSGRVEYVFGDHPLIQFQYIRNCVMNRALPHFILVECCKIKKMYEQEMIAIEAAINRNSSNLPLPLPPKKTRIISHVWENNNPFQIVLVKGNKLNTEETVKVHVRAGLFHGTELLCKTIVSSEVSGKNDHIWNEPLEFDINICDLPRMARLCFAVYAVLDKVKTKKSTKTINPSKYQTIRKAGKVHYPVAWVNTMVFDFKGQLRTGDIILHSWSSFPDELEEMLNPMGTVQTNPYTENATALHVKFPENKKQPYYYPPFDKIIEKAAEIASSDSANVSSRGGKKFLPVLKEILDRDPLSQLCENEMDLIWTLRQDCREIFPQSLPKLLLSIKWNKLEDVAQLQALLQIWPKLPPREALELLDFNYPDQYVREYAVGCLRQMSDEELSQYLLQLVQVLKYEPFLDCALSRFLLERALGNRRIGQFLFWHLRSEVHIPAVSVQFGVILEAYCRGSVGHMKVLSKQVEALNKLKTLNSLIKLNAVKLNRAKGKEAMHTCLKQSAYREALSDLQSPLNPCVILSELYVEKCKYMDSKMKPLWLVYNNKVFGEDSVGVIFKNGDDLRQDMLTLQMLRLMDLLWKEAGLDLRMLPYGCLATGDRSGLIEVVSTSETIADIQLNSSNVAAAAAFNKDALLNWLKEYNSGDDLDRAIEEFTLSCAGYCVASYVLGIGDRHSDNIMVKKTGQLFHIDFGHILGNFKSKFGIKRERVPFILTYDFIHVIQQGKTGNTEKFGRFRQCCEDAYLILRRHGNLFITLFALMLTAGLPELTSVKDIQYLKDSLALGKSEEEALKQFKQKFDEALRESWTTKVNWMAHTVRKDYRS

SET-2 = assay: Antiproliferative activity against human SET-2 cells assessed as reduction in cell viability measured after 72 hrs by CellTiter-Fluor cell viability assay; type: functional, cell-based; conditions: SET-2, 72 h; method in brief: as §1
[14] = Drug metabolism in JAK2V6175 transgenic myelofibrosis C57BL/6 mouse spleen at 325 mg/kg, po assessed as metabolite formation measured after 4 hrs by LC-MS/MS analysis; type: ADME, organism-based; conditions: in vivo; method in brief: as §2
SET2 [15] = assay: Inhibition of AKT phosphorylation in human SET2 cells assessed as change in phosphorylated Akt level at 10 uM for 30 minutes in absence of PDGF by western blot analysis relative to control; parameters: scale not given: the % may be the effect or the level left
[16] = molecular target: Phosphatidylinositol 4,5-bisphosphate 3-kinase catalytic subunit alpha isoform (Homo sapiens, UniProt P42336); assay: Inhibition of human PI3Kalpha by TR-FRET based Adapta assay
Chain of Phosphatidylinositol 4,5-bisphosphate 3-kinase catalytic subunit alpha isoform (P42336 whole entry, canonical isoform): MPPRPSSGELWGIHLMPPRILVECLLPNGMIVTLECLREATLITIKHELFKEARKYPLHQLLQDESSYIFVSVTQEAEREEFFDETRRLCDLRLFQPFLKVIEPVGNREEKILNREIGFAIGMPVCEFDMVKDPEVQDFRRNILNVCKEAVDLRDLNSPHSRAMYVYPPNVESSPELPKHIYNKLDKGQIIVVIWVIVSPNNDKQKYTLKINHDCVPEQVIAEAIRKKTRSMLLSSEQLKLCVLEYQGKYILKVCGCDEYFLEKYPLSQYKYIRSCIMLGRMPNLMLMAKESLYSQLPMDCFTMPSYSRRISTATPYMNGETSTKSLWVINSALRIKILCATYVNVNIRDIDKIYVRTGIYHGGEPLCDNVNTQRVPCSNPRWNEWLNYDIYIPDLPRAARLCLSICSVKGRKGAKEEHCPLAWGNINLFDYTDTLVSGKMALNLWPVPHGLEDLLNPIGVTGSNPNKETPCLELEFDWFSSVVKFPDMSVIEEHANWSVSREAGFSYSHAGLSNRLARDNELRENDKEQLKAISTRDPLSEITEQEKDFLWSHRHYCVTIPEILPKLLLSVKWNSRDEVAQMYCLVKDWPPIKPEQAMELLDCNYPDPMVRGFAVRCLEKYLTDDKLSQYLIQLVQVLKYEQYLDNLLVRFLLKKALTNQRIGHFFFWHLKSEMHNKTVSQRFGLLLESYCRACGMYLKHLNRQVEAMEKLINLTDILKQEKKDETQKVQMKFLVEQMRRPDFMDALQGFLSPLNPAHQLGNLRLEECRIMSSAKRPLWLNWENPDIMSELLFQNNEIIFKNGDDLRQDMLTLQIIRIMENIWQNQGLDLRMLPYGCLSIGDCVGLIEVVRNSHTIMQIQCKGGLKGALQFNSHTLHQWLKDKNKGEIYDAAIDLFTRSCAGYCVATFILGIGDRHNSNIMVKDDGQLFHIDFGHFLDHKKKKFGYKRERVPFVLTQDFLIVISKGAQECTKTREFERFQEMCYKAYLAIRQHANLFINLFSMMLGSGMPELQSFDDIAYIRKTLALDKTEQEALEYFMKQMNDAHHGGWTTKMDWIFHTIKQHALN

[17] = Drug concentration in JAK2V6175 transgenic myelofibrosis C57BL/6 mouse blood at 325 mg/kg, po measured after 4 hrs by LC-MS/MS analysis; type: ADME, organism-based; conditions: whole blood, read-out: Ct; method in brief: as §2
[18] = Drug concentration in JAK2V6175 transgenic myelofibrosis C57BL/6 mouse spleen at 325 mg/kg, po measured after 4 hrs by LC-MS/MS analysis; type: ADME, organism-based; conditions: read-out: Ct; method in brief: as §2
Spleen [19] = assay: Effect of MAPK signalling pathway in JAK2V6175F transgenic myelofibrosis C57BL/6 mouse spleen assessed as reduction in ERK1/2 phosphorylation at 325 mg/kg, po daily for 5 days by flow cytometry analysis; type: functional, organism-based; conditions: time 5.0 day; method in brief: as §3
D54 cell line [20] = assay: Antiproliferative activity against human D54 cells assessed as reduction in cell viability measured after 72 hrs by CellTiter-Fluor cell viability assay; type: functional, cell-based; conditions: D54, 72 h; method in brief: as §1
[21] = molecular target: T1, Phosphatidylinositol 4,5-bisphosphate 3-kinase catalytic subunit delta isoform (Homo sapiens, UniProt O00329); assay: Inhibition of human PI3Kdelta by TR-FRET based Adapta assay
T1 sequence (O00329 whole entry): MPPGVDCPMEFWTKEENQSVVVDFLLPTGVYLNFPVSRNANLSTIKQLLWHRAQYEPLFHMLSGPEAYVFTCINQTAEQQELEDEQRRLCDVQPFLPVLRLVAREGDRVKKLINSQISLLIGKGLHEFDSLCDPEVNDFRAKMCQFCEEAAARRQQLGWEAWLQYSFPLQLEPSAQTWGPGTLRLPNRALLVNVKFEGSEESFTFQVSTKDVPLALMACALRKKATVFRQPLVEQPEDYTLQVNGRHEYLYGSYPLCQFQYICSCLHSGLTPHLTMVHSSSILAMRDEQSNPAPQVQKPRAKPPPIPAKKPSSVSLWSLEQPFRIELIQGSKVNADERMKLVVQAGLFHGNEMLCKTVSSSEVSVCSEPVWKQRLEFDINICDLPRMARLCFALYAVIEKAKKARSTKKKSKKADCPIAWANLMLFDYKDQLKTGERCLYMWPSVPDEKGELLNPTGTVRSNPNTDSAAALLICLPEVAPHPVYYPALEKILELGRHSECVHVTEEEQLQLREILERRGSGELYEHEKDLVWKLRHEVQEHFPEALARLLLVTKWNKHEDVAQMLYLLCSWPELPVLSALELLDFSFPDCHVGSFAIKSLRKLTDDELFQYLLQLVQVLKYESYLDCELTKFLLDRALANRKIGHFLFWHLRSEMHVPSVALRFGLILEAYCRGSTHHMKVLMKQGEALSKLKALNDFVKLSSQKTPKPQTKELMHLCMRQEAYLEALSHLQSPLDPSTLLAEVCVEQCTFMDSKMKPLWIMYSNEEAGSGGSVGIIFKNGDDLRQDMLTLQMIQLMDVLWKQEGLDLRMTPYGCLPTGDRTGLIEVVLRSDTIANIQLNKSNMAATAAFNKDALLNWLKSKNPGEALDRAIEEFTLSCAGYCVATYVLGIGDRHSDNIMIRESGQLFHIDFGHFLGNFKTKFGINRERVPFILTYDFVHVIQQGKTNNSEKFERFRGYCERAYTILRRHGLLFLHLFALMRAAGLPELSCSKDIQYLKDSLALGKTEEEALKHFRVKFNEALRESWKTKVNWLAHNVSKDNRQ

D54 cell line [22] = assay: Inhibition of AKT phosphorylation in human D-54 cells assessed as change in phosphorylated Akt level at 10 uM for 30 minutes in presence of PDGF by western blot analysis relative to control; type: cell-based; parameters: scale not given: the % may be the effect or the level left; method in brief: as §4
Mus musculus [23] = assay: Antitumor activity against JAK2V6175 transgenic myelofibrosis C57BL/6 mouse cancer model assessed as reduction in spleen volume at 325 mg/kg, po administered daily for 4 days by magnetic resonance imaging analysis; type: functional, organism-based; conditions: time 4.0 day
Method in brief: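 Lethally irradiated C57BL/6 female recipients received 5 million mixed bone marrow cells (Mx1-Cre; JAK2V617F donor with WT, 1:9) and polyI:C twice 2 weeks after transplant. 325 mg/kg by oral gavage daily. Spleen volume by anatomic MRI at 7T after 4 days. Vehicle n=5, treated n=4; mean ± s.d., Welch's t-test.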

[24] = Drug metabolism in JAK2V6175 transgenic myelofibrosis C57BL/6 mouse blood at 325 mg/kg, po assessed as metabolite formation measured after 4 hrs by LC-MS/MS analysis; type: ADME, organism-based; conditions: in vivo; method in brief: as §2
SET2 [25] = assay: Inhibition of ERK phosphorylation in human SET2 cells assessed as change in phosphorylated ERK level at 10 uM for 30 minutes in absence of PDGF by western blot analysis relative to control; parameters: scale not given: the % may be the effect or the level left

Chain of Phosphatidylinositol 4,5-bisphosphate 3-kinase catalytic subunit gamma isoform (P48736 whole entry, canonical isoform): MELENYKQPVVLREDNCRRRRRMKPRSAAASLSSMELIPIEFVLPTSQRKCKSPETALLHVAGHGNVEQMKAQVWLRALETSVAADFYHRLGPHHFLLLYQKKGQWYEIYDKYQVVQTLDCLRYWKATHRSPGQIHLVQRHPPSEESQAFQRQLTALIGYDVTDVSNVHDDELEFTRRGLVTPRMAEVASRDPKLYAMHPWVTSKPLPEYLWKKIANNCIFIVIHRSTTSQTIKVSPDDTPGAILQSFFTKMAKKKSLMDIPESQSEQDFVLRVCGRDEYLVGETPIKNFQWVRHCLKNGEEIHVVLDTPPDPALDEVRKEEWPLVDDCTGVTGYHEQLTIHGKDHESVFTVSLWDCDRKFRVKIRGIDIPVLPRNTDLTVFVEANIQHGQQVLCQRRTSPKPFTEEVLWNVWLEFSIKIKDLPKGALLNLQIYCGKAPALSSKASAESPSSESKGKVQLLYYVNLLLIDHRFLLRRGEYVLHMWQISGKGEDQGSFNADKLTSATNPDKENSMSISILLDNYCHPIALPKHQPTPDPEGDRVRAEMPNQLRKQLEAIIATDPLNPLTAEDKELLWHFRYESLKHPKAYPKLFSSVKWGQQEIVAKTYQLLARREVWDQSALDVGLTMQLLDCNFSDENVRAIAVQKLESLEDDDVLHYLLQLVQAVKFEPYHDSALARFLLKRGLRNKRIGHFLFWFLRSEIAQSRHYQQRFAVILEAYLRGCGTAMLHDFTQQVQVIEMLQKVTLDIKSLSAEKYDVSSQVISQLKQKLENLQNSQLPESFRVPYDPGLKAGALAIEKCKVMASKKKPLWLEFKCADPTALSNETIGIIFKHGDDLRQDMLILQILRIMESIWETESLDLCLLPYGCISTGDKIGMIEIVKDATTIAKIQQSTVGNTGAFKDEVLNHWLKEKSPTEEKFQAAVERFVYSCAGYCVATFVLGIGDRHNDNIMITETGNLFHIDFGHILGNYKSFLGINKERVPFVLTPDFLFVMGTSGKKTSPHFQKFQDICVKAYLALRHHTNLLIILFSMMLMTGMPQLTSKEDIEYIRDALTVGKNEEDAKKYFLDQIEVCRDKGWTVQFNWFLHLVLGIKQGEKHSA

O=C(NOCCOCCOCCOCCNc1nc(N2CCOCC2)nc(-n2c(C(F)F)nc3ccccc32)n1)c1ccc(F)c(F)c1Nc1ccc(I)cc1F
IC50 [1]: 2740 nM | IC50 (A-375 [2]): 10.7 µM | Drug metabolism [3]: Metabolite_Detected | inhibition (Spleen [4]): Active | concentration at 4 h [5]: 2000 ng/g | Activity (A-375 [6]): 85.5% | IC50 [7]: 124 nM | inhibition (Spleen [8]): Active | Activity (D54 cell line [9]): 66.4% | Activity (A-375 [10]): 23.7% | inhibition (Spleen [11]): Active | Activity (Mus musculus [12]): 35% | IC50 [13]: 1540 nM | IC50 (SET-2): 10.7 µM | Drug metabolism [14]: Metabolite_Detected | Activity (SET2 [15]): 28.9% | IC50 [16]: 130 nM | concentration at 4 h [17]: 2000 ng/g | concentration at 4 h [18]: 2000 ng/g | inhibition (Spleen [19]): Active | IC50 (D54 cell line [20]): 17.3 µM | IC50 [21]: 236 nM | Activity (D54 cell line [22]): 22.5% | Activity (Mus musculus [23]): Active | Drug metabolism [24]: Metabolite_Detected | Activity (SET2 [25]): 76.8%

O=C(NOCCOCCOCCOCCN(CCO)c1nc(N2CCOCC2)nc(-n2c(C(F)F)nc3ccccc32)n1)c1ccc(F)c(F)c1Nc1ccc(I)cc1F
IC50 (A-375 [2]): 8.5 µM | Drug metabolism [3]: Metabolite_Detected | inhibition (Spleen [4]): Active | concentration at 4 h [5]: 2000 ng/g | Activity (A-375 [6]): 96% | inhibition (Spleen [8]): Active | Activity (D54 cell line [9]): 87.3% | Activity (A-375 [10]): 70.8% | inhibition (Spleen [11]): Active | Activity (Mus musculus [12]): 53% | IC50 (SET-2): 7 µM | Drug metabolism [14]: Metabolite_Detected | Activity (SET2 [15]): 54.8% | concentration at 4 h [17]: 2000 ng/g | concentration at 4 h [18]: 2000 ng/g | inhibition (Spleen [19]): Active | IC50 (D54 cell line [20]): 9.9 µM | Activity (D54 cell line [22]): 65.3% | Activity (Mus musculus [23]): Active | Drug metabolism [24]: Metabolite_Detected | Activity (SET2 [25]): 90%

From ChEMBL document CHEMBL5046229 (Eur J Med Chem, 2022)
